{"data": "Measurements from different studies", "read-out": "cell growth or viability", "note": "Lines come from different studies, so protocols differ."}
{"SMILES": "CC(C)(C)c1cnc(CSc2cnc(NC(=O)C3CCN(C(=O)CCCCCCCCCCCN4Cc5cc6c(cc5C4)C(=O)N(C4CCC(=O)NC4=O)C6=O)CC3)s2)o1 (centres unmarked)", "cell line": "TC-71", "technique": "MTT", "time": "72 h", "IC50": "79.9 nM"}
{"SMILES": "O=C(O)c1ccc(NCc2ccc(Br)cc2)cc1", "cell line": "NCI-H69", "technique": "resazurin", "time": "72 h", "IC50": "> 100000 nM"}
{"SMILES": "Cc1cc2c(C(N)=O)cncc2n1-c1nc2c(c(NCc3ccccc3)n1)CCCN2", "cell line": "RPMI-8226", "technique": "ATP luminescence", "time": "72 h", "IC50": "2900 nM"}
{"SMILES": "CC(C)(C)c1cnc(CSc2cnc(NC(=O)C3CCN(C(=O)CCCCCCCCCCN4Cc5cc6c(cc5C4)C(=O)N(C4CCC(=O)NC4=O)C6=O)CC3)s2)o1 (centres unmarked)", "cell line": "TC-71", "technique": "MTT", "time": "72 h", "IC50": "71.8 nM"}
{"SMILES": "COc1cc(CNc2ccc(C(=O)O)cc2)ccc1O", "cell line": "NCI-H69", "technique": "resazurin", "time": "72 h", "IC50": "> 100000 nM"}
{"SMILES": "O=C1CCCC2=C1C(c1c(C(=O)O)[nH]c3ccccc13)c1c(ccc3ccccc13)O2 (centres unmarked)", "cell line": "3T3-L1", "technique": "MTT", "time": "72 h", "IC50": "24.1 µg/mL"}
{"SMILES": "CC(C)(C)c1cnc(CSc2cnc(NC(=O)C3CCNCC3)s2)o1", "cell line": "TC-71", "technique": "MTT", "time": "72 h", "IC50": "48.9 nM"}
{"SMILES": "O=C(O)c1ccc(NCc2cccc(O)c2)cc1", "cell line": "NCI-H69", "technique": "resazurin", "time": "72 h", "IC50": "> 100000 nM"}
{"SMILES": "Cc1cc2c(C(N)=O)cccc2n1-c1nc(NCc2ccccc2)c2c(n1)NC(C)CC2 (centres unmarked)", "cell line": "RPMI-8226", "technique": "ATP luminescence", "time": "72 h", "IC50": "1300 nM"}
{"SMILES": "CC(C)(C)c1cnc(CSc2cnc(NC(=O)C3CCN(C(=O)CCCCN4Cc5cc6c(cc5C4)C(=O)N(C4CCC(=O)NC4=O)C6=O)CC3)s2)o1 (centres unmarked)", "cell line": "TC-71", "technique": "MTT", "time": "72 h", "IC50": "13 nM"}
{"SMILES": "CC(C)(C)NS(=O)(=O)c1cccc(C(=O)N2CC3(CCC4(CC4)CC3)c3cc(NS(C)(=O)=O)ccc32)c1", "cell line": "OVCAR-3", "time": "7 days", "IC50": "11 nM"}
{"SMILES": "Cc1cc2c(C(N)=O)cccc2n1-c1nc2c(c(OCc3ccccc3)n1)CCCN2", "cell line": "RPMI-8226", "technique": "ATP luminescence", "time": "72 h", "IC50": "4500 nM"}
{"SMILES": "CC(C)(C)c1cnc(CSc2cnc(NC(=O)C3CCN(C(=O)CCOCCN4Cc5cc6c(cc5C4)C(=O)N(C4CCC(=O)NC4=O)C6=O)CC3)s2)o1 (centres unmarked)", "cell line": "TC-71", "technique": "MTT", "time": "72 h", "IC50": "8.93 nM"}
{"SMILES": "COc1cccc(CNc2ccc(C(=O)O)cc2)c1OC", "cell line": "NCI-H69", "technique": "resazurin", "time": "72 h", "IC50": "> 100000 nM"}
{"SMILES": "Cc1cc2c(C(N)=O)nccc2n1-c1nc2c(c(NCc3ccccc3)n1)CCCN2", "cell line": "RPMI-8226", "technique": "ATP luminescence", "time": "72 h", "IC50": "4900 nM"}
{"SMILES": "O=C(O)c1ccc(NCc2cccc([N+](=O)[O-])c2)cc1", "cell line": "NCI-H69", "technique": "resazurin", "time": "72 h", "IC50": "> 100000 nM"}
{"SMILES": "Cc1cc2c(C(N)=O)cccc2n1-c1nc2c(c(NCc3cccc(O)c3)n1)CCCN2", "cell line": "RPMI-8226", "technique": "ATP luminescence", "time": "72 h", "IC50": "300 nM"}
{"SMILES": "CC(C)(C)c1cnc(CSc2cnc(NC(=O)C3CCN(CC(=O)NCCOCCOCCOCCNc4cccc5c4C(=O)N(C4CCC(=O)NC4=O)C5=O)CC3)s2)o1 (centres unmarked)", "cell line": "TC-71", "technique": "MTT", "time": "72 h", "IC50": "21.6 nM"}
{"SMILES": "O=C(O)c1ccc(NCc2cccc(C(F)(F)F)c2)cc1", "cell line": "NCI-H69", "technique": "resazurin", "time": "72 h", "IC50": "> 100000 nM"}
{"SMILES": "Cc1cc2c(C(=O)O)cccc2n1-c1nc2c(c(NCc3ccccc3)n1)CCCN2", "cell line": "RPMI-8226", "technique": "ATP luminescence", "time": "72 h", "IC50": "800 nM"}
